The entries come from a sample that favours hits as a whole.
Insulin prom act = activators of insulin promoter-driven GFP, primary screen, imaging, TRM-6 cells, eGFP reporter, cell count | plate-scaled: unstimulated 0, stimulated control 100 | activation, % at 2 µM | hit rate 0.81% among 130,000;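 active means activation at 2 µM above a set limit, confirmed on inspection of the cell images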;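 further: share of cells whose green reporter signal exceeds an intensity cutoff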
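material = TRM-6 human fetal islet cells, insulin promoter–eGFP reporter | input = 1,000 TRM-6 cells seeded per well | benchmarks = stimulated versus unstimulated wells as plate controls | measured by = automated fluorescence imaging of paraformaldehyde-fixed, Hoechst-counterstained cells, green channel | schedule = compound exposure 48 h, 37 °C | reagent = tamoxifen at 0.75 µM added at seeding for reporter induction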
* hit, by the source's call.

SMILES	Insulin prom act
COc1ccc(-c2nnn(CC(=O)N(CC(=O)NCCC(C)C)c3ccccc3)n2)cc1OC	0
C[C@@H]1C=C[C@](Cc2ccccc2)(C(=O)NCC2CC2)N1C(=O)c1ccccc1	0
CCC12CN3CC(CC)(CN(C1)C3c1ccc(OC(C)C)cc1)C2=O (stereo unspecified)	5
CCOc1cc2[nH]c(=S)n(CCC(=O)NCc3ccc(OC)cc3)c(=O)c2cc1OCC	8
C=CCN(C)NC(=S)Nc1ccccc1	-4
Cc1cc(C)c(NC(=O)C2CCN(c3cnccn3)CC2)c(C)c1	481*
C=CCN=C1SC(CC)C(=O)N1S(=O)(=O)c1ccc(C)cc1 (stereo unspecified)	9
O=C(CN1CCc2ccccc2C1)Nc1ccc(F)cc1F	-6
CCN(CC)c1ccc(/C=N/NC(=O)c2ccco2)cc1	0
CCOc1ccc(-c2nn(-c3ccccc3)cc2/C=C2\SC(N)=NC2=O)cc1C	7
O=S(=O)([O-])CCC[n+]1c(/C=C\Nc2ccccc2)oc2ccc(-c3ccccc3)cc21	376*
CCOC(=O)C1=C(C(F)(F)F)Nc2ncnn2C1c1cccc(OC)c1OC (stereo unspecified)	0
Cc1cc(CNC(=O)Cc2ccc(F)cc2)c2ccccc2n1	-6
Cc1nn(C)c(C)c1NC(=O)c1ccc(Br)o1	7
CC1CCN(S(=O)(=O)c2ccccc2[N+](=O)[O-])CC1	8
C=CCn1c(SCc2ccccc2)nnc1-c1cccnc1	0
C=CCn1cc(C(=O)N2CCc3ccccc3C2)c(=O)c2cc(S(=O)(=O)N(CC)CC)ccc21	400*
COC(=O)Nc1nn(-c2ccc(OC)cc2)c(=O)c(C#N)c1C	287*
CCOC(=O)CC1C(=O)NCCN1C(=O)c1sc2ccccc2c1Cl (stereo unspecified)	6
O=C(NCc1cccnc1)C(=O)NCC1OCCN1S(=O)(=O)c1ccccc1 (stereo unspecified)	7
OCCCc1n[nH]c(=S)n1-c1ccccc1	-7
CCOC(=O)C1(CC2CCCCO2)CCN(Cc2nc(C(C)C)cs2)CC1 (stereo unspecified)	375*
Cc1ccc2c(Cl)c(C)c(N3CCCCC3)nc2n1	-83
COc1cccc(NC(=O)C2C3C=CC4(O3)C2C(=O)N(C(C)C)C4C(=O)NC2CCCCC2C)c1 (stereo unspecified)	-29
CCOc1cc(C(=O)NCCN2CCOCC2)cc(OCC)c1OCC	3
SMILES	Insulin prom act
COc1ccc(NC(=O)CN2CCN(c3ccc(Cl)cc3)CC2)c(OC)c1	0
Cc1ccc(CN2CCN(c3ccccn3)CC2)s1	-72
Cc1cccc2nc(-c3ccccc3)nc(N3CCC(O)(c4ccc(Cl)cc4)CC3)c12	454*
COc1ccc(-c2c(C)oc3c(CN4CCN(C)CC4)c(O)ccc3c2=O)cc1	125
O=C1c2ccccc2C(=O)c2c1cccc2N1CCCC1	0
Cn1c(=O)c2c(ncn2CCCc2ccccc2)n(C)c1=O	-8
COc1cc(OC)c(OC)cc1CNc1cc(C)ccc1OC	9
Cc1ccccc1Nc1cc(=O)oc2ccccc12	3
CC1(C)O[C@H]2OC([C@H](O)CON3C(=O)c4ccccc4C3=O)[C@H](O)[C@H]2O1 (stereo partly specified)	264*
CCCCCCCCNC(=O)c1cccnc1SCC(=O)Nc1ccc(OC)cc1OC	0
CC(C)C(NS(=O)(=O)c1cccs1)C(=O)NCc1ccc2c(c1)OCO2 (stereo unspecified)	162*
COc1ccc(NC(=O)CC(C)c2ccccc2)c([N+](=O)[O-])c1 (stereo unspecified)	443*
CCn1cc([C@@H]2C[C@H]3CN(Cc4cccc(Cl)c4)C(=O)[C@]34CCCN24)c(C)n1	0
COC(=O)c1cn(CC(=O)N2CCCCCC2)c2ccccc12	381
C=CCS(=O)(=O)c1cccc2cccnc12	0
COC(=O)c1sccc1-n1cccc1C(=O)NCc1ccccc1	-9
COc1cc2c(cc1NC(=O)Nc1ccccc1)oc1ccccc12	-7
O=C(NCc1ccc(Cl)cc1)c1ccc(Br)o1	-5
COc1ccc(OC)c2[nH]c(=O)c(CCNC(=O)c3ccc4c(c3)OCO4)cc12	9
C=CCN=c1scc(-c2ccc3c(c2)NC(=O)CO3)n1/N=C(\C)c1ccccn1	8
CCCCN1C(=O)C(=O)N(c2ccccc2)C1=S	-9
O=C(C(c1ccccc1)c1ccccc1)N1CCN(Cc2ccccn2)CC1	0
Cc1ccc(C)c2[nH]c(=O)c(CN(CCN3CCCC3)C(=O)Nc3cccc(Cl)c3)cc12	3
COc1ccc(/C=N/NC(=O)c2ccc(Br)o2)cc1Cn1cc([N+](=O)[O-])cn1	0
O=C(CCN1CCN(S(=O)(=O)c2ccc(Br)cc2)CC1)Nc1ccccc1F	0
Cc1ccc(C(=O)Nc2ccc(OCc3ccccc3)cc2)cc1[N+](=O)[O-]	-6
Cc1ccc(S(=O)(=O)Nc2ccccc2C(=O)Nc2nc(-c3ccc(F)cc3)cs2)cc1	-5
N=C1C(c2ccccc2)=C(O)CN1c1cccc(S(N)(=O)=O)c1	-7
COc1ccc(NS(=O)(=O)c2ccc(SC)cc2)cc1	0
Cc1ccccc1OCc1n[nH]c(=S)n1Cc1ccccc1	0

Assay outcomes as filed in PubChem.
